Legend:
Type in all cases: functional
Cavia porcellus [1] = species: Cavia porcellus; test: Inhibition of slow reacting substance of anaphylaxis (SRS-A) release from sensitized guinea pig chopped lung upon antigen challenge at 10 ug/mL
In short: (§1)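 Guinea pigs sensitized to ovalbumin; lungs taken 3 weeks later, perfused with Tyrode, chopped into 0.5-mm cubes. 100-mg aliquots in Tyrode were preincubated 5 min at 37 °C, then compound or Tyrode and ovalbumin (5 mg in 0.1 mL) were added. Incubation was 15 min at 37 °C with rocking, and supernatant was bioassayed. Unchallenged control gave spontaneous release. Values are % inhibition, mean of ≥4 samples; Student's t-test.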

Cavia porcellus [2] = species: Cavia porcellus; test: Inhibition of histamine release from sensitized guinea pig chopped lung upon antigen challenge at 10 ug/mL.; in short: as §1
Homo sapiens [3] = species: Homo sapiens; test: Inhibition of Slow reacting substance of anaphylaxis (SRS-A) mediator release form passively sensitized human lung upon antigen challenge at 10 ug/mL dose
In short: (§2)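 Healthy human lung from carcinoma surgery was chopped into 0.5-mm cubes and passively sensitized 18 h at 18 °C with atopic serum from cocksfoot-pollen-allergic patients. Tissue was preincubated 5 min with compound, challenged with pollen extract (0.1 mL, 1000 noon units) and incubated as for guinea pig lung. Supernatant was bioassayed on guinea pig ileum, with mepyramine-treated (0.4 μg/mL) ileum for SRS-A. Values are % inhibition of mediator release.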

Homo sapiens [4] = species: Homo sapiens; test: Inhibition of Slow reacting substance of anaphylaxis (SRS-A) mediator release form passively sensitized human lung upon antigen challenge at 1 ug/mL dose; in short: as §2
Homo sapiens [5] = species: Homo sapiens; test: Inhibition of Histamine mediator release form passively sensitized human lung upon antigen challenge at 10 ug/mL dose; in short: as §2
Homo sapiens [6] = species: Homo sapiens; test: Inhibition of Histamine mediator release form passively sensitized human lung upon antigen challenge at 1 ug/mL dose; in short: as §2
Cavia porcellus [7] = test: Mean collapse time after pretreatment with compound divided by mean collapse time of untreated control animals at 50 mg/kg po dose
In short: (§3)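 Modified Herxheimer test in conscious sensitized guinea pigs, 4-5 per group. Compound was given orally at 25, 50 or 100 mg/kg 2 or 4 h before antigen challenge. Some groups also received mepyramine 0.5 mg/kg sc 0.5 h before challenge. D = mean collapse time of treated/untreated controls; M+D = mean collapse time of compound+mepyramine/mepyramine-dosed controls.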

Cavia porcellus [8] = test: Mean collapse time after pretreatment with compound and mepyramine divided by mean collapse time of mepyramine-dosed control animals at 50 mg/kg po dose; in short: as §3
Cavia porcellus [9] = test: Time of dosing of compound before antigen challenge in conscious sensitized guinea pig at 50 mg/kg po dose; settings: dose 50 mg/kg; in short: as §3

CCc1ccc(O)c(C(=O)c2ccco2)c1
Inhibition (Cavia porcellus [1]): 32%
Inhibition (Cavia porcellus [2]): 0%

C=C(c1ccccc1)c1cc(CC)ccc1O
Inhibition (Cavia porcellus [1]): 24%

CCc1ccc(OC(C)=O)c(C(=O)c2ccc(Cl)cc2)c1
Inhibition (Cavia porcellus [1]): 28%

CCc1ccc(O)c(C(=O)c2cccc(C#N)c2)c1
Inhibition (Cavia porcellus [1]): 21%

CCc1ccc(O)c(C(O)c2ccc(Cl)cc2)c1 (centres undefined)
Inhibition (Cavia porcellus [1]): 5%

CCc1ccc(OC(C)=O)c(C(=O)c2ccc(C)cc2)c1
Inhibition (Cavia porcellus [1]): 49%
Inhibition (Cavia porcellus [2]): 9%

CCc1cccc(C(=O)c2ccc(Cl)cc2Cl)c1O
Inhibition (Homo sapiens [3]): 100%
Inhibition (Cavia porcellus [1]): 44%
Inhibition (Cavia porcellus [2]): 8%
Inhibition (Homo sapiens [4]): 85%
Inhibition (Homo sapiens [5]): 60%
Inhibition (Homo sapiens [6]): 20%

CCc1ccc(S(C)(=O)=O)c(C(=O)c2ccccc2)c1
Inhibition (Cavia porcellus [1]): 35%
Inhibition (Cavia porcellus [2]): 13%

CCc1ccc(S(C)(=O)=O)c(C(=O)c2ccc(Cl)cc2)c1
Inhibition (Cavia porcellus [1]): 17%

CCc1ccc(C(=O)c2ccc(F)cc2)c(OC(C)=O)c1
Inhibition (Cavia porcellus [1]): 9%

CCc1ccc(O)c(/C(=N/O)c2ccc(Cl)cc2)c1
Inhibition (Homo sapiens [3]): 91%
Inhibition (Cavia porcellus [1]): 51%
Inhibition (Cavia porcellus [2]): 28%
Inhibition (Homo sapiens [4]): 93%
Inhibition (Homo sapiens [5]): 0%
Inhibition (Homo sapiens [6]): 0%

CCc1ccc(O)c(C(=O)c2cccn2C)c1
Inhibition (Cavia porcellus [1]): 0%
Activity (Cavia porcellus [7]): 1.2
Activity (Cavia porcellus [8]): 2.3
Time (Cavia porcellus [9]): 2 h

CCc1ccc(O)c(C(=O)c2ccc(Cl)s2)c1
Inhibition (Cavia porcellus [1]): 21%

CCc1ccc(OC)c(C(=O)c2ccccn2)c1
Inhibition (Cavia porcellus [1]): 0%

CCc1ccc(O)c(Cc2ccc(C)cc2)c1
Inhibition (Cavia porcellus [1]): 0%

CCc1ccc(SC)c(C(O)c2ccc(Cl)cc2)c1 (centres undefined)
Inhibition (Cavia porcellus [1]): 11%

CCc1ccc(O)c(/C(=N/O)c2ccc(Cl)cc2Cl)c1
Inhibition (Cavia porcellus [1]): 0%

CCc1ccc(O)c(Cc2ccc(Cl)cc2)c1
Inhibition (Cavia porcellus [1]): 39%
Inhibition (Cavia porcellus [2]): 17%

CCc1ccc(O)c([S+]([O-])c2ccccc2)c1 (centres undefined)
Inhibition (Cavia porcellus [1]): 36%
Inhibition (Cavia porcellus [2]): 36%

CCc1cccc(C(=O)c2ccccc2)c1O
Inhibition (Cavia porcellus [1]): 37%
Inhibition (Cavia porcellus [2]): 92%

CCCc1ccc(O)c(/C(=N/O)c2ccc(Cl)cc2)c1
Inhibition (Cavia porcellus [1]): 8%

O=C(c1ccccc1)c1ccccc1O
Inhibition (Cavia porcellus [1]): 0%

Cc1ccc(/C(=N/O)c2ccc(Cl)cc2)c(O)c1
Inhibition (Cavia porcellus [1]): 0%

CCc1ccc(O)c(C(=O)c2ccccc2Cl)c1
Inhibition (Cavia porcellus [1]): 14%

CCc1ccc(O)c(/C(=N/O)c2ccc(Cl)c(Cl)c2)c1
Inhibition (Cavia porcellus [1]): 2%

CCc1ccc(O)c(C(=O)c2ccc(Br)cc2)c1
Inhibition (Cavia porcellus [1]): 10%

CCc1cc(CC)c(O)c(C(=O)c2ccc(Cl)cc2)c1
Inhibition (Cavia porcellus [1]): 38%
Inhibition (Cavia porcellus [2]): 9%

CCc1cccc(/C(=N/O)c2ccccc2)c1O
Inhibition (Cavia porcellus [1]): 13%

CCc1ccc(O)c(C(=O)c2ccc([N+](=O)[O-])cc2)c1
Inhibition (Cavia porcellus [1]): 5%

CCc1ccc(OC)c(C(=O)c2ccncc2)c1
Inhibition (Cavia porcellus [1]): 0%

CCc1ccc(S(C)(=O)=O)c(C(=O)c2ccc(F)cc2)c1
Inhibition (Cavia porcellus [1]): 27%

CCCc1ccc(O)c(C(=O)c2ccc(Cl)cc2)c1
Inhibition (Cavia porcellus [1]): 0%

CCc1ccc(O)c(C(=O)c2ccc(Cl)cc2Cl)c1
Inhibition (Cavia porcellus [1]): 0%

Cc1ccc(O)c(C(=O)c2ccccc2)c1
Inhibition (Cavia porcellus [1]): 39%
Inhibition (Cavia porcellus [2]): 78%

CCc1ccc([S+](C)[O-])c(C(=O)c2ccc(Cl)cc2)c1 (centres undefined)
Inhibition (Cavia porcellus [1]): 36%
Inhibition (Cavia porcellus [2]): 1%

Cc1ccc(O)c(/C(=N/O)c2ccc(Cl)cc2)c1
Inhibition (Cavia porcellus [1]): 40%
Inhibition (Cavia porcellus [2]): 59%

CCc1ccc(SC)c(C(=O)c2ccc(C)cc2)c1
Inhibition (Cavia porcellus [1]): 32%
Inhibition (Cavia porcellus [2]): 0%

CCc1ccc(O)c(C(=O)c2ccccn2)c1
Inhibition (Cavia porcellus [1]): 30%
Inhibition (Cavia porcellus [2]): 5%

CCc1ccc(/C(=N/O)c2ccc(F)cc2)c(O)c1
Inhibition (Cavia porcellus [1]): 33%
Inhibition (Cavia porcellus [2]): 46%

CCc1ccc(SC)c(C(=O)c2ccc(Cl)cc2)c1
Inhibition (Cavia porcellus [1]): 29%
Activity (Cavia porcellus [7]): 0.6
Activity (Cavia porcellus [8]): 2.3

CCCc1cccc(C(=O)c2ccccc2)c1O
Inhibition (Cavia porcellus [1]): 0%

Cc1ccc(O)c(/C(=N\O)c2ccc(Cl)cc2)c1
Inhibition (Cavia porcellus [1]): 32%
Inhibition (Cavia porcellus [2]): 25%

CCc1cccc(C(=O)c2ccc(Cl)cc2)c1O
Inhibition (Cavia porcellus [1]): 2%

Cc1ccc(C(=O)c2ccc(Cl)cc2)c(O)c1
Inhibition (Cavia porcellus [1]): 0%

CCc1ccc(OC)c(C(=O)c2cc[n+]([O-])cc2)c1
Inhibition (Cavia porcellus [1]): 0%

CCc1ccc(O)c(C(=O)c2ccncc2)c1
Inhibition (Cavia porcellus [1]): 0%

CCc1ccc(O)c(C(O)c2ccccc2)c1 (centres undefined)
Inhibition (Cavia porcellus [1]): 37%
Inhibition (Cavia porcellus [2]): 7%

CCc1ccc([S+](C)[O-])c(C(=O)c2ccc(C)cc2)c1 (centres undefined)
Inhibition (Homo sapiens [3]): 100%
Inhibition (Cavia porcellus [1]): 40%
Inhibition (Cavia porcellus [2]): 3%
Inhibition (Homo sapiens [4]): 75%
Inhibition (Homo sapiens [5]): 0%
Inhibition (Homo sapiens [6]): 0%

Cc1cccc(/C(=N/O)c2ccccc2)c1O
Inhibition (Homo sapiens [3]): 62%
Inhibition (Cavia porcellus [1]): 0%
Inhibition (Homo sapiens [4]): 39%
Inhibition (Homo sapiens [5]): 15%
Inhibition (Homo sapiens [6]): 8%

CCCCc1ccc(O)c(C(=O)c2ccc(Cl)cc2)c1
Inhibition (Cavia porcellus [1]): 0%

C=C(c1ccc(F)cc1)c1ccc(CC)cc1O
Inhibition (Cavia porcellus [1]): 32%
Inhibition (Cavia porcellus [2]): 0%

Cc1ccc(O)c(C(=O)c2ccc(Cl)cc2)c1
Inhibition (Cavia porcellus [1]): 46%
Inhibition (Cavia porcellus [2]): 0%

CCc1ccc(O)c(Sc2ccccc2)c1
Inhibition (Cavia porcellus [1]): 0%

CCc1ccc(O)c(Cc2ccccc2)c1
Inhibition (Cavia porcellus [1]): 36%
Inhibition (Cavia porcellus [2]): 0%
Activity (Cavia porcellus [7]): 3
Activity (Cavia porcellus [8]): 1.6

CCc1ccc(S(C)(=O)=O)c(C(=O)c2ccc(C)cc2)c1
Inhibition (Cavia porcellus [1]): 11%

CCc1ccc(O)c(C(=O)c2ccc(C)s2)c1
Inhibition (Cavia porcellus [1]): 28%

CCc1ccc(SC)c(C(=O)c2ccccc2)c1
Inhibition (Cavia porcellus [1]): 52%
Inhibition (Cavia porcellus [2]): 19%

CCc1ccc(O)c(C(=O)c2ccc3ccccc3c2)c1
Inhibition (Cavia porcellus [1]): 2%

CCc1ccc(OC)c(C(=O)c2ccc([N+](=O)[O-])cc2)c1
Inhibition (Cavia porcellus [1]): 0%
Activity (Cavia porcellus [7]): 0.8
Activity (Cavia porcellus [8]): 2.1
Time (Cavia porcellus [9]): 2 h

CCc1ccc(SC)c(C(=O)c2ccc(F)cc2)c1
Inhibition (Cavia porcellus [1]): 31%
Inhibition (Cavia porcellus [2]): 14%

Cc1cccc(C(=O)c2ccc(Cl)cc2)c1O
Inhibition (Homo sapiens [3]): 100%
Inhibition (Cavia porcellus [1]): 36%
Inhibition (Cavia porcellus [2]): 6%
Inhibition (Homo sapiens [4]): 100%
Inhibition (Homo sapiens [5]): 0%

CCc1ccc(OC)c(C(O)c2ccc(C)cc2)c1 (centres undefined)
Inhibition (Cavia porcellus [1]): 28%

O=C(c1ccc(Cl)cc1)c1ccccc1O
Inhibition (Cavia porcellus [1]): 0%

CCc1ccc(OC)c(C(OC)c2ccc(Cl)cc2)c1 (centres undefined)
Inhibition (Cavia porcellus [1]): 32%
Inhibition (Cavia porcellus [2]): 22%

CCc1ccc(Cc2ccc(F)cc2)c(O)c1
Inhibition (Cavia porcellus [1]): 34%
Inhibition (Cavia porcellus [2]): 33%

CCc1ccc(O)c(C(=O)c2ccccc2)c1
Inhibition (Cavia porcellus [1]): 22%
Activity (Cavia porcellus [7]): 2.5
Activity (Cavia porcellus [8]): 1.2
Time (Cavia porcellus [9]): 2 h

CCc1ccc(O)c(Sc2ccc(Cl)cc2)c1
Inhibition (Cavia porcellus [1]): 31%
Inhibition (Cavia porcellus [2]): 31%

Cc1cccc(/C(=N/O)c2ccc(Cl)cc2)c1O
Inhibition (Cavia porcellus [1]): 52%
Inhibition (Cavia porcellus [2]): 52%

CCc1ccc(O)c(C(=O)c2cccnc2)c1
Inhibition (Cavia porcellus [1]): 27%

CCc1ccc(O)c(C(=O)c2cccc3ccccc23)c1
Inhibition (Cavia porcellus [1]): 0%

CCc1ccc(O)c(C(=O)c2ccc(F)cc2)c1
Inhibition (Cavia porcellus [1]): 1%

Cc1cccc(C(=O)c2ccccc2)c1O
Inhibition (Cavia porcellus [1]): 0%

CCc1ccc(O)c(C(=O)c2cccc(Cl)c2)c1
Inhibition (Cavia porcellus [1]): 0%

CCc1ccc(/C(=N/O)c2ccc(Cl)cc2)c(O)c1
Inhibition (Cavia porcellus [1]): 0%

Cc1ccc(C(=O)c2ccc(F)cc2)c(O)c1
Inhibition (Cavia porcellus [1]): 10%

CCc1ccc(O)c(C(=O)c2ccc(C)cc2)c1
Inhibition (Cavia porcellus [1]): 76%
Inhibition (Cavia porcellus [2]): 53%

CCc1ccc(C(O)c2ccc(F)cc2)c(O)c1 (centres undefined)
Inhibition (Cavia porcellus [1]): 34%
Inhibition (Cavia porcellus [2]): 5%

CCc1ccc(O)c(C(=O)c2ccc(Cl)c(Cl)c2)c1
Inhibition (Cavia porcellus [1]): 0%

CCc1ccc(OC(=O)c2ccccc2)c(C(=O)c2ccc(Cl)cc2)c1
Inhibition (Cavia porcellus [1]): 71%
Inhibition (Cavia porcellus [2]): 32%

C=C(c1ccc(Cl)cc1)c1cc(CC)ccc1O
Inhibition (Cavia porcellus [1]): 3%

CCc1cc([S+]([O-])c2ccc(C)cc2)c(O)cc1Cl (centres undefined)
Inhibition (Cavia porcellus [1]): 5%

CCc1ccc([S+](C)[O-])c(C(=O)c2ccc(F)cc2)c1 (centres undefined)
Inhibition (Cavia porcellus [1]): 42%
Inhibition (Cavia porcellus [2]): 9%

CCCc1cccc(C(=O)c2ccc(Cl)cc2)c1O
Inhibition (Cavia porcellus [1]): 0%

CCc1ccc(C(=O)c2ccc(Cl)cc2)c(O)c1
Inhibition (Cavia porcellus [1]): 8%

CCc1ccc(C(=O)c2cccc(F)c2)c(O)c1
Inhibition (Cavia porcellus [1]): 26%

CCc1ccc(C(=O)O)c(C(=O)c2ccc(Cl)cc2)c1
Inhibition (Cavia porcellus [1]): 20%

CC(=O)c1ccc(O)c(C(=O)c2ccc(Cl)cc2)c1
Inhibition (Cavia porcellus [1]): 49%
Inhibition (Cavia porcellus [2]): 61%

CCc1ccc(O)c(C(O)c2ccc([N+](=O)[O-])cc2)c1 (centres undefined)
Inhibition (Cavia porcellus [1]): 33%
Inhibition (Cavia porcellus [2]): 0%

Reference: ChEMBL document CHEMBL1123797, “Antianaphylactic benzophenones and related compounds” (1987)
